Most compounds without a hit are left out; they make up all but 3% or so of the library.
SENP6 inh – SENP6 protease inhibition. actives 1.8% (n = 330,000). inhibition, % at 10 µM. AID 2599. Q9GZR1. Recombinant SENP6 catalytic domain, aminoluciferin luminescence;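 active = inhibition above about 50% at the single tested dose, limit read from the data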;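 note: plate controls were DMSO wells with enzyme for no effect and DMSO wells lacking enzyme for full effect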
Target sequence (Q9GZR1 628-1112 limits assumed): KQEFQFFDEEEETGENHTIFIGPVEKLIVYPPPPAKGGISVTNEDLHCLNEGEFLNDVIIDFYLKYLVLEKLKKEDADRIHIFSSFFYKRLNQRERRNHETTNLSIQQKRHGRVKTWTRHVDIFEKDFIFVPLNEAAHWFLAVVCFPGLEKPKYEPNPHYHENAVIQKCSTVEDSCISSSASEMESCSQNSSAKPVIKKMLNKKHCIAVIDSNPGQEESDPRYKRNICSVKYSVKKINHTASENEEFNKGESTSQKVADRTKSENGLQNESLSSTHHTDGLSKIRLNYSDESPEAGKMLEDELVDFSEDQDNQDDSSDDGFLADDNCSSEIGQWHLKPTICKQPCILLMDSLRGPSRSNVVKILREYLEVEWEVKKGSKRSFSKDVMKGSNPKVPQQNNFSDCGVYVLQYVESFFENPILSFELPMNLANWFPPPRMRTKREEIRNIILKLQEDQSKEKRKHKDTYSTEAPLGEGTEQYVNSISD
SENP7 block – blocks the human protease SENP7. Q9BQF6. recombinant SENP7, Z-RLRGG-aminoluciferin luminescence, 40 min. inhibition, % at 5 µM. actives 1.5% (n = 330,000). AID 434973;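 active = inhibition above about 50% at the single test dose, limit read from the data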;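 note: plate controls were DMSO with enzyme for no effect and no enzyme buffer wells for full effect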
Apaf1 inhib – blocks human Apaf-1 apoptosome activity | AID 489030 | inhibition, % at 20 µM | reconstituted apoptosome caspase-3 activity, DEVD-Rh110 fluorescence | O14727 | actives 0.71% (n = 330,000); active = inhibition of at least 40% at 20 µM;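 note: plate controls were DMSO wells for no effect and DEVD-CHO caspase inhibitor wells for full effect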
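Material: reconstituted apoptosome with Apaf-1, cytochrome c, caspase-9, procaspase-3, dATP; medium: pH 7.5 Hepes buffer with CHAPS, BSA, DTT; also added: cytochrome c and DEVD-Rh110 substrate; timing: 30 min plus 50 min, RT; signal: Rh110 fluorescence intensity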
SENP8 block-1 – SENP8 (human) protease inhibition. inhibition, % at 20 µM. Q96LD8. recombinant SENP8, Nedd8 substrate fluorescence. actives 0.64% (n = 360,000); in the data active = inhibition mostly above about 40%, no sharp cut-off; inactive = mostly below about 27%
UBC13 inh – inhibitors of human UBC13 polyubiquitin chain formation; P61088; TR-FRET; inhibition, % at 20 µM; actives 0.47% (n = 330,000); in the data active = inhibition above about 45%, passing the limit was not always enough
Target sequence (P61088 whole entry, looked up): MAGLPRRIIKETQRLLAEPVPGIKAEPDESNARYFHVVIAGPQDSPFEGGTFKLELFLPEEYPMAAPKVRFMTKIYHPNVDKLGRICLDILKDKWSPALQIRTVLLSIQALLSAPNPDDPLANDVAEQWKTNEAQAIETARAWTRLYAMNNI
SENP8 block-2 – SENP8 protease inhibition; purified SENP8, Z-RLRGG-aminoluciferin cleavage, luminescence; inhibition, % at 10 µM; actives 1.2% (n = 330,000); in the data active = inhibition above about 50%
SENP8 conf – human SENP8 inhibition, confirmed | shares compounds with SENP7 block | Recombinant SENP8, Z-RLRGG-aminoluciferin luminescence, 60 min | inhibition, % at 12.5 µM | actives 40% (n = 6,200) | AID 488912;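 active = mean inhibition across replicates above about 50%, limit read from the data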
SENP6 conf – human SENP6 inhibition, confirmed | shares compounds with SENP7 block | recombinant SENP6, Z-RLRGG-aminoluciferin luminescence | inhibition, % at 12.5 µM | actives 58% (n = 6,200)
SENP7 confirm – human SENP7 inhibition, confirmed; shares compounds with SENP7 block; recombinant SENP7, Z-RLRGG-aminoluciferin luminescence, 40 min; inhibition, % at 12.5 µM; actives 69% (n = 6,200); AID 488917
Casp3 select – caspase-3 inhibition (SENP selectivity assay). actives 60% (n = 6,200). shares compounds with SENP7 block. purified caspase-3, Z-DEVD-aminoluciferin luminescence, 60 min. inhibition, % at 12.5 µM;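 active = mean inhibition above about 50%, limit read from the data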;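 note: plate controls were enzyme with DMSO for no effect and wells without caspase-3 for full effect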
SENP luc ctr – counter-screen for SENP inhibitors: luminescence interference. shares compounds with SENP7 block. Pre-incubated SENP8/Z-RLRGG-aminoluciferin, luciferase luminescence interference. inhibition, % at 12.5 µM. actives 39% (n = 6,200);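 active = mean inhibition above about 50% when retested at one dose, limit read from the data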;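 note: plate controls were DMSO wells with completed reaction for no effect and substrate without enzyme for full effect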
The depositor's hits bear a star.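 Rule for the calls, unless noted: active = mean inhibition above about 50% in the one-dose retest (limit read from the data); inactive = the rest.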

O=C(Nc1nc2ccc(F)cc2s1)c1ccccn1 was read as SENP6 inh 95.1*, SENP7 block 99.5*, Apaf1 inhib 10.8, UBC13 inh -19.6, SENP8 block-2 95.1*, SENP8 conf 92.4*, SENP6 conf 98.3*, SENP7 confirm 101.8*, Casp3 select 96.4* and SENP luc ctr 48.5.
For O=[N+]([O-])c1ccccc1N/N=C/c1ccc2c(c1)OCO2 the results were SENP6 inh 33.8, SENP7 block 96.4*, Apaf1 inhib 5.2, SENP8 block-1 26.4, UBC13 inh -53.4, SENP8 block-2 82.1*, SENP8 conf 13.9, SENP6 conf 16.3, SENP7 confirm 13.5, Casp3 select 24.8 and SENP luc ctr 3.8.
`Clc1ccc(-n2nnc(-c3cccnc3)n2)cc1Cl` gave SENP6 inh 61.6*, SENP7 block 51.5*, Apaf1 inhib -2.8, SENP8 block-1 16.6, UBC13 inh 5.2, SENP8 block-2 19.0, SENP8 conf 6.5, SENP6 conf 12.1, SENP7 confirm 31.2, Casp3 select 50.9* and SENP luc ctr 8.0.
For Oc1ccc(Cl)cc1-c1cc(-c2ccccc2)n[nH]1 the results were SENP6 inh 20.6, SENP7 block 3.3, Apaf1 inhib 19.9, SENP8 block-1 6.0, UBC13 inh 27.4 and SENP8 block-2 7.5.
For O=c1c2ccccc2ncn1Cc1cccc2ccccc12 the results were SENP6 inh -15.1, SENP7 block -7.1, Apaf1 inhib -0.9, SENP8 block-1 1.5, UBC13 inh 14.1 and SENP8 block-2 -11.6.
`COc1ccc(NC(=O)c2cccc(S(=O)(=O)Nc3ccc(Br)cc3)c2)cn1` gave SENP6 inh -0.9, SENP7 block 4.1, Apaf1 inhib 5.6, SENP8 block-1 31.4, UBC13 inh 4.6 and SENP8 block-2 -11.3.
Screening CCCc1nn(C)c(C(=O)Nc2ccc3ccccc3c2)c1Cl returned SENP6 inh 52.0*, SENP7 block 36.5, Apaf1 inhib -0.2, SENP8 block-1 15.4, UBC13 inh -0.9, SENP8 block-2 29.5, SENP8 conf -3.2, SENP6 conf 0.7, SENP7 confirm 13.3, Casp3 select 10.6 and SENP luc ctr -1.2.
For COc1ccc(-c2noc(Cc3ccccc3OC)n2)cc1 the results were SENP6 inh -3.0, SENP7 block -0.4, Apaf1 inhib 10.7, SENP8 block-1 20.1, UBC13 inh 3.3 and SENP8 block-2 -14.4.
Cc1occc1C(=O)N/N=C/c1ccc(-c2ccccc2)cc1 was read as SENP6 inh 99.0*, SENP7 block 100.2*, Apaf1 inhib 14.4, SENP8 block-1 17.6, UBC13 inh 3.7, SENP8 block-2 97.5*, SENP8 conf 71.3*, SENP6 conf 99.8*, SENP7 confirm 102.6*, Casp3 select 98.5* and SENP luc ctr 69.9*.
Screening Cc1ccc(NC(=O)CSc2ncccn2)cc1S(=O)(=O)N1CCCCC1 returned SENP6 inh -3.7, SENP7 block -1.4, Apaf1 inhib 9.4, SENP8 block-1 -4.8, UBC13 inh -1.1 and SENP8 block-2 3.6.
For Cc1ccc(-c2nc3cc(C)ccc3o2)cc1 the results were SENP6 inh 90.4*, SENP7 block 90.4*, Apaf1 inhib 14.0, SENP8 block-1 -34.0, UBC13 inh -5.7, SENP8 block-2 89.1*, SENP8 conf 58.1*, SENP6 conf 77.1*, SENP7 confirm 93.8*, Casp3 select 78.5* and SENP luc ctr 32.7.
For O=[N+]([O-])c1ccccc1N/N=C/c1ccccc1 the results were SENP6 inh 63.5*, SENP7 block 95.1*, Apaf1 inhib -0.3, SENP8 block-1 20.4, UBC13 inh -24.5, SENP8 block-2 61.1*, SENP8 conf 22.5, SENP6 conf 21.0, SENP7 confirm 11.3, Casp3 select 25.8 and SENP luc ctr -2.7.
CCOC(=O)c1cc(C(=O)Nc2cccc(C)c2)nn1C was read as SENP6 inh 39.7, SENP7 block 59.3*, Apaf1 inhib -3.7, SENP8 block-1 6.6, UBC13 inh 10.6, SENP8 block-2 30.6, SENP8 conf 46.4, SENP6 conf 43.0, SENP7 confirm 78.5*, Casp3 select 72.4* and SENP luc ctr 58.1*.
`N#Cc1ccsc1NC(=O)CSc1nncs1` gave SENP6 inh 94.7*, SENP7 block 97.2*, Apaf1 inhib -15.8, SENP8 block-1 -3.6, UBC13 inh -4.1, SENP8 block-2 95.2*, SENP8 conf 96.7*, SENP6 conf 97.4*, SENP7 confirm 102.0*, Casp3 select 98.5* and SENP luc ctr 83.5*.
For O=C(CSc1ccc(-c2ccc(F)cc2)nn1)N1CCCCC1 the results were SENP6 inh 67.7*, SENP7 block 62.7*, Apaf1 inhib 9.5, SENP8 block-1 12.6, UBC13 inh -16.8, SENP8 block-2 29.4, SENP8 conf 38.2, SENP6 conf 37.7, SENP7 confirm 78.4*, Casp3 select 80.4* and SENP luc ctr 58.3*.
For CN1C(N)=NC(=O)/C1=C/c1ccc(OC(F)(F)F)cc1 the results were SENP6 inh -1.4, SENP7 block 3.0, Apaf1 inhib -2.8, SENP8 block-1 -9.9, UBC13 inh 2.8 and SENP8 block-2 -7.9.
COc1ccc(C(=O)Nn2c(SCc3cccc([N+](=O)[O-])c3)nc3ccccc3c2=O)cc1 was read as SENP6 inh 7.3, SENP7 block 2.2, Apaf1 inhib 6.9, SENP8 block-1 9.4, UBC13 inh 43.1 and SENP8 block-2 0.0.
Screening Cc1cccc(NC(=O)N2CCC(NC(=O)C3CCCCC3)CC2)c1 returned SENP6 inh 15.5, SENP7 block 1.2, Apaf1 inhib -1.0, SENP8 block-1 6.7, UBC13 inh 2.7 and SENP8 block-2 0.6.
Screening CC(C)c1nnc(NC(=O)c2nc(S(=O)(=O)Cc3ccc(F)cc3)ncc2Cl)s1 returned SENP6 inh -4.2, SENP7 block 3.9, Apaf1 inhib -5.9, SENP8 block-1 9.9, UBC13 inh 39.4 and SENP8 block-2 -3.2.
